Experimental data from ChEMBL document CHEMBL4406830, “Galloyl esters of trans-stilbenes are inhibitors of FASN with anticancer activity on non-small cell lung cancer cells” (Eur J Med Chem, 2019).
pIC50: −log10 of the molar value. The source made the active and inactive calls. The calls are words filed in the database; no cut-off is given here.

Columns and labels:
[1] = biological target: Fatty acid synthase (Homo sapiens) (UniProt P49327); assay: Inhibition of FASN in human PC9 cells harboring FASN expression and EGFR delE746-A750 mutant assessed as disruption of AKT/FASN positive feedback loop by measuring FASN expression at 2 uM after 48 hrs in presence of exogenous lipid concentrate by Western immunoblot based densitometric assay relative to control; format: cell-based
Fatty acid synthase (Homo sapiens), sequence (P49327 whole entry, looked up): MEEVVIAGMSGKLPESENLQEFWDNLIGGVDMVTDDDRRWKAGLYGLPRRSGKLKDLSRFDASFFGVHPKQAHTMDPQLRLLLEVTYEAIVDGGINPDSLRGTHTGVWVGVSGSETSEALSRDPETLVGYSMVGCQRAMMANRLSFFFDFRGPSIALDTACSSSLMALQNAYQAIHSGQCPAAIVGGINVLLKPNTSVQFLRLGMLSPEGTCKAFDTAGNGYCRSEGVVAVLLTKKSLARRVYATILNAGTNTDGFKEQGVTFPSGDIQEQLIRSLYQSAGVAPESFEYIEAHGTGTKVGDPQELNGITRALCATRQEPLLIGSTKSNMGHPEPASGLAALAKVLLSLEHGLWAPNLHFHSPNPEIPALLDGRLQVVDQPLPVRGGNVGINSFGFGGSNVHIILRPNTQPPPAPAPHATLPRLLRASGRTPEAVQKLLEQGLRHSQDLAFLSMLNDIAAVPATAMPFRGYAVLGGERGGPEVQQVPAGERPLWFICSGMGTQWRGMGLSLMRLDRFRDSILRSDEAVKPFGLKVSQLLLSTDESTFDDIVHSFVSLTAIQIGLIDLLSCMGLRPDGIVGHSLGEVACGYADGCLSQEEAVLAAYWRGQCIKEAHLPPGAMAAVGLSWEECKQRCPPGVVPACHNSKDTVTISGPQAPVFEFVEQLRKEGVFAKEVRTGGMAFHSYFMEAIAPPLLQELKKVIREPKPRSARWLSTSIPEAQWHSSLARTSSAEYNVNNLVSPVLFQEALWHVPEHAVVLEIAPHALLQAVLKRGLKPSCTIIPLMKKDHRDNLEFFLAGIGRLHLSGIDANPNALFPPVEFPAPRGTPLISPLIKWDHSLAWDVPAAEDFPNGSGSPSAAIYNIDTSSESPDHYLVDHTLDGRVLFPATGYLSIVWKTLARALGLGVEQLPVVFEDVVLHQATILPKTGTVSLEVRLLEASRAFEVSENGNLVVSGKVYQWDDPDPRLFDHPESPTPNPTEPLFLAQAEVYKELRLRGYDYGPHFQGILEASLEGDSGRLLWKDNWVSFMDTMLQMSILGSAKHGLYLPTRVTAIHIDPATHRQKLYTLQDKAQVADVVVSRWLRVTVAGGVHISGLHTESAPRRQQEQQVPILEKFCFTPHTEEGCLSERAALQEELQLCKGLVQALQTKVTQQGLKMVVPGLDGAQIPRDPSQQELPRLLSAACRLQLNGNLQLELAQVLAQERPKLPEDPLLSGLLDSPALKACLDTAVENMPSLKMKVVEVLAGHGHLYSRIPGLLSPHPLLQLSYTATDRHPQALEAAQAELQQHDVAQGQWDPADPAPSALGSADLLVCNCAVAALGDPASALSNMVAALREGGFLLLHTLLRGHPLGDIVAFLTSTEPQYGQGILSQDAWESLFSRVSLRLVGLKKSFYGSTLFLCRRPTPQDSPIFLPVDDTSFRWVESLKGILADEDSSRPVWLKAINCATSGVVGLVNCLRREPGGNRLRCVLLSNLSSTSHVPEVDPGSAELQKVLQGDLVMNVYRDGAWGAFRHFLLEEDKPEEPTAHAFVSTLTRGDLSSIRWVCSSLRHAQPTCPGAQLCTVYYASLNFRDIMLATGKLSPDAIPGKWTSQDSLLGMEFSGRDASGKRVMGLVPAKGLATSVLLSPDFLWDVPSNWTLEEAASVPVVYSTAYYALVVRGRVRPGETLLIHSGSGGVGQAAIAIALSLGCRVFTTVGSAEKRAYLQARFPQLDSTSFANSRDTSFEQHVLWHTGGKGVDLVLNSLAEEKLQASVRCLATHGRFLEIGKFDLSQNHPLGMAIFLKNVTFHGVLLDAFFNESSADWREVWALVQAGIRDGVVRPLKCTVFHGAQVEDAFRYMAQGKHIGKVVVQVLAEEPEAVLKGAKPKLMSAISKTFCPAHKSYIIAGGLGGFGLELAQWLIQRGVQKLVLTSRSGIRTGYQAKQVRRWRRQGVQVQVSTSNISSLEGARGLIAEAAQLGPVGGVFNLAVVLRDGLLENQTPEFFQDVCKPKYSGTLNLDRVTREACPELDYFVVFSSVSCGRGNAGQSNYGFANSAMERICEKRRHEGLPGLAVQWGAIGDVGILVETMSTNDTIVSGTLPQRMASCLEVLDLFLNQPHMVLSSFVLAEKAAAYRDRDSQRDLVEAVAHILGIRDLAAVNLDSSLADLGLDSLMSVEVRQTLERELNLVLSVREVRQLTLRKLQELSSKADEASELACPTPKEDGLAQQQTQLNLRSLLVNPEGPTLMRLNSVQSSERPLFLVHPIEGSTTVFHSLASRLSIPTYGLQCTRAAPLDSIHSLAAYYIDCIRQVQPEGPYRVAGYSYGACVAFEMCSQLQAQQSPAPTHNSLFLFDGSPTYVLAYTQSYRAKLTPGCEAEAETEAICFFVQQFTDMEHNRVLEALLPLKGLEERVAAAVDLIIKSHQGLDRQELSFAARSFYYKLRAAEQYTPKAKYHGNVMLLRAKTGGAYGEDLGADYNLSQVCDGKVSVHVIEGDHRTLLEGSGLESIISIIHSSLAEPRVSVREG
Outline: (§1)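 PC-9 (2 µM) or H1703 (1 µM) cells were treated with compound, with or without lipid concentrate (1% v/v per figure legend), for 48 h. Cells were lysed in RIPA buffer and lysates run on SDS-PAGE western blots for FASN, AKT, phospho-AKT S473 and GAPDH. Bands were quantified by densitometry and normalised to untreated control.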

[2] = biological target: Fatty acid synthase (Homo sapiens) (UniProt P49327); assay: Inhibition of FASN in human PC9 cells harboring FASN expression and EGFR delE746-A750 mutant assessed as disruption of AKT/FASN positive feedback loop by measuring reduction in phosphorylated AKT expression at 1 uM after 48 hrs by Western immunoblot based densitometric assay relative to control; format: cell-based
Outline: (§2)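 PC-9 or H1703 cells were seeded at 8 × 10^5 per 100 mm dish and treated for 48 h at 1 or 5 µM (or 5, 50 and 100 µM). RIPA lysates were BCA-quantified and run on 8% SDS-PAGE, then transferred to PVDF. Blots were probed for FASN, AKT, phospho-AKT S473 and GAPDH and detected by ECL. Bands were quantified by densitometry and normalised to vehicle control.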

[3] = biological target: Fatty acid synthase (Homo sapiens) (UniProt P49327); assay: Inhibition of FASN in human NCI-H1703 cells expressing FASN assessed as disruption of AKT/FASN positive feedback loop by measuring decrease in FASN expression at 5 uM after 48 hrs by Western immunoblot based densitometric assay relative to control; format: cell-based; outline: as §2
[4] = biological target: Fatty acid synthase (Homo sapiens) (UniProt P49327); assay: Inhibition of FASN in human PC9 cells harboring FASN expression and EGFR delE746-A750 mutant assessed as disruption of AKT/FASN positive feedback loop by measuring decrease in FASN expression at 5 uM after 48 hrs by Western immunoblot based densitometric assay relative to control; format: cell-based; outline: as §2
PC-9 [5] = assay: Induction of apoptosis in human PC9 cells harboring FASN expression and EGFR delE746-A750 mutant assessed as increase in late apoptotic cells at 5 uM after 72 hrs by Annexin-V FITC/PI staining-based flow cytometry; format: functional, cell-based
[6] = Selectivity index, ratio of IC50 for human SAE cells lacking FASN expression to IC50 for human NCI-H1650 cells expressing FASN
Outline: (§3)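 Index is the SAEC IC50 divided by the IC50 in the FASN-expressing NSCLC line. IC50s came from MTS viability after 72 h exposure at 37 °C, 5% CO2, DMSO 0.1% v/v. Absorbance was read at 490 nm after 2 h. The fit was % viability against log concentration, with 4 technical repeats and 3 independent experiments. NSCLC lines were grown in RPMI/10% FBS; SAEC in BEGM.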

[7] = biological target: Fatty acid synthase (Homo sapiens) (UniProt P49327); assay: Inhibition of FASN in human NCI-H1703 cells expressing FASN assessed as disruption of AKT/FASN positive feedback loop by measuring ratio of phosphoAKT/AKT expression at 1 uM after 48 hrs in presence of exogenous lipid concentrate by Western immunoblot based densitometric assay relative to control; format: cell-based; outline: as §1
[8] = biological target: Fatty acid synthase (Homo sapiens) (UniProt P49327); assay: Inhibition of FASN in human NCI-H1703 cells expressing FASN assessed as disruption of AKT/FASN positive feedback loop by measuring decrease in AKT expression at 5 uM after 48 hrs by Western immunoblot based densitometric assay relative to control; format: cell-based; outline: as §2
[9] = Selectivity index, ratio of IC50 for human SAE cells lacking FASN expression to IC50 for human PC9 cells harboring FASN expression and EGFR delE746-A750 mutant; outline: as §3
[10] = Selectivity index, ratio of IC50 for human SAE cells lacking FASN expression to IC50 for human NCI-H1299 cells expressing FASN expression; outline: as §3
[11] = biological target: Fatty acid synthase (Homo sapiens) (UniProt P49327); assay: Inhibition of FASN in human NCI-H1703 cells expressing FASN assessed as disruption of AKT/FASN positive feedback loop by measuring decrease in phosphorylated AKT expression at 1 uM after 48 hrs by Western immunoblot based densitometric assay relative to control; format: cell-based; outline: as §2
[12] = biological target: Fatty acid synthase (Homo sapiens) (UniProt P49327); assay: Inhibition of FASN in human NCI-H1703 cells expressing FASN assessed as disruption of AKT/FASN positive feedback loop by measuring decrease in phosphorylated AKT expression at 5 uM after 48 hrs by Western immunoblot based densitometric assay relative to control; format: cell-based; outline: as §2
NCI-H1650 = assay: Antiproliferative activity against human NCI-H1650 cells expressing FASN assessed as reduction in cell viability after 72 hrs by MTS assay; format: functional, cell-based; conditions: NCI-H1650, 72 h
Outline: (§4)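 ATCC-sourced cells. H1299, H1650, H1703 and PC-9 were grown in RPMI 1640 with 10% FBS. A549 was grown in high-glucose DMEM with 10% FBS and 1 mM pyruvate. SAEC was grown in BEGM. Cells were seeded at 3 × 10^3 per well (H1650 3.5 × 10^3) and left to attach overnight. Serial dilutions from DMSO stocks were added, 0.1% DMSO final, for 72 h at 37 °C, 5% CO2. Medium was replaced, MTS added, and A490 read after 2 h. IC50 was taken from % viability versus log concentration, 3 experiments.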

PC-9 [13] = assay: Antiproliferative activity against human PC9 cells harboring FASN expression and EGFR delE746-A750 mutant assessed as cell viability at 2 uM after 72 hrs in presence of exogenous lipid concentrate by MTS assay; format: functional, cell-based
Outline: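 Cells were treated as in the MTS viability assay. After 6 h, chemically defined lipid concentrate was added to 2% v/v final. Incubation continued for a further 72 h, then viability was read by MTS at 490 nm. Cells were treated at 2 µM (PC-9) or 1 µM (H1703). Mean ± SD, n = 3, compared with compound alone.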

NCI-H1299 = assay: Antiproliferative activity against human NCI-H1299 cells expressing FASN assessed as reduction in cell viability after 72 hrs by MTS assay; format: functional, cell-based; conditions: NCI-H1299, 72 h; outline: as §4
[14] = biological target: Fatty acid synthase (Homo sapiens) (UniProt P49327); assay: Inhibition of FASN in human PC9 cells harboring FASN expression and EGFR delE746-A750 mutant assessed as disruption of AKT/FASN positive feedback loop by measuring decrease in FASN expression after 48 hrs by Western immunoblot assay; format: cell-based; outline: as §2
NCI-H1703 [15] = assay: Antiproliferative activity against human NCI-H1703 cells expressing FASN assessed as reduction in cell viability after 72 hrs by MTS assay; format: functional, cell-based; conditions: NCI-H1703, 72 h; outline: as §4
NCI-H1703 [16] = assay: Antiproliferative activity against human NCI-H1703 cells expressing FASN assessed as growth inhibition at 25 uM after 72 hrs by MTS assay relative to control; format: functional; conditions: NCI-H1703, 72 h
Outline: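 H1703 cells were treated with a single 25 µM concentration for 72 h. Viability was measured by MTS at 490 nm, with 0.1% DMSO and media-only correction, relative to untreated control. Mean ± SD of n = 3 independent determinations, unpaired t test against control.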

[17] = biological target: Fatty acid synthase (Homo sapiens) (UniProt P49327); assay: Inhibition of FASN in human NCI-H1703 cells expressing FASN assessed as disruption of AKT/FASN positive feedback loop by measuring decrease in FASN expression after 48 hrs by Western immunoblot assay; format: cell-based; outline: as §2

| SMILES | Ratio [1] | Ratio [2] | Ratio [3] | Ratio [4] | Activity (PC-9 [5]) | Ratio IC50 [6] | Ratio [7] | Ratio [8] | Ratio IC50 [9] | Ratio IC50 [10] | Ratio [11] | Ratio [12] | pIC50 (NCI-H1650) | inhibition (PC-9 [13]) | pIC50 (NCI-H1299) | inhibition [14] | pIC50 (NCI-H1703 [15]) | inhibition at 25 µM (NCI-H1703 [16]) [%] | inhibition [17] |
| --- | --- | --- | --- | --- | --- | --- | --- | --- | --- | --- | --- | --- | --- | --- | --- | --- | --- | --- | --- |
| O=C(Oc1ccc(/C=C/c2ccc(OC(=O)c3cc(O)c(O)c(O)c3)cc2)cc1)c1cc(O)c(O)c(O)c1 | 0.55 | 0.88 | 0.04 | 0.49 | Active | 2 | 0.62 | 0.01 | 2.2 | 1.5 | 0.09 | 0.001 | 5.60 | inactive | 5.48 | Dose-dependent effect | 6.01 | > 50 | Dose-dependent effect |
| O=C(Oc1ccc(/C=C/c2cccc(OC(=O)c3cc(O)c(O)c(O)c3)c2)cc1)c1cc(O)c(O)c(O)c1 | 0.62 | 0.53 | 0.08 | 0.65 | Active | 0.5 | 0.61 | 0.11 | 1.4 | 2.2 | 0.57 | 0.04 | 4.90 | inactive | 5.51 | Dose-dependent effect | 5.89 | > 50 | Dose-dependent effect |
